Source: ChEMBL document CHEMBL4196017, “Design, synthesis and identification of silicon-containing HCV NS5A inhibitors with pan-genotype activity” (Eur J Med Chem, 2018)

How the values were obtained:
Mus musculus [1] = experiment: Toxicity in ICR mouse assessed as total bilirubin level in serum at 150 mg/kg, po administered via gavage once daily for 14 days (reference value: 9.95 +/- 2.18 umol/L); type: organism-based; conditions: in vivo, 336 h
Mus musculus [2] = experiment: Toxicity in ICR mouse assessed as alkaline phosphatase level in serum at 150 mg/kg, po administered via gavage once daily for 14 days (reference value: 114.44 +/- 21.78 U/L); type: organism-based; conditions: in vivo, 336 h
How it was run: (§1)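 ICR mice, 5 males + 5 females per group, dosed by gavage once daily at 150 mg/kg (20 ml/kg) or vehicle for 14 days; killed after the 14th dose; blood from abdominal aorta under ether anaesthesia for hematology and clinical chemistry; mean ± SD, n = 10.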

Mus musculus [3] = experiment: Toxicity in ICR mouse assessed as basophil level in serum at 150 mg/kg, po administered via gavage once daily for 14 days (reference value: 0.02 +/- 0.04%); type: organism-based; conditions: in vivo, 336 h; how it was run: as §1
Mus musculus [4] = experiment: Toxicity in ICR mouse assessed as total cholesterol level at 150 mg/kg, po administered via gavage once daily for 14 days (reference value: 0.93 +/- 0.31 mmol/L); type: organism-based; conditions: in vivo, 336 h
Mus musculus [5] = experiment: Toxicity in ICR mouse assessed as ovary weight at 150 mg/kg, po administered via gavage once daily for 14 days (reference value: 0.079 +/- 0.007 g); type: organism-based; conditions: in vivo, 336 h
Mus musculus [6] = experiment: Toxicity in ICR mouse assessed as effect on food consumption at 150 mg/kg, po administered via gavage once daily for 14 days; type: organism-based; conditions: in vivo, 336 h
How it was run: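 ICR mice, 5 male + 5 female per group, gavage once daily for 14 days, vehicle control; food intake recorded on day 1 of dosing and then twice weekly, with daily clinical observation.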

Mus musculus [7] = experiment: Toxicity in ICR mouse assessed as lymphocyte level in serum at 150 mg/kg, po administered via gavage once daily for 14 days (reference value: 57.65 +/- 13.53%); type: organism-based; conditions: in vivo, 336 h
How it was run: (§2)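 Haematology on abdominal aortic blood taken at necropsy under ether anaesthesia after 14 daily gavage doses (20 ml/kg) in ICR mice, 5 per sex per group, vehicle control. Parameters: WBC, RBC, haemoglobin, platelets, reticulocyte ratio and differential leukocyte counts; mean ± SD, n = 10.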

Mus musculus [8] = experiment: Toxicity in ICR mouse assessed as albumin level in serum at 150 mg/kg, po administered via gavage once daily for 14 days (reference value: 25.87 +/- 1.67 g/l); type: organism-based; conditions: in vivo, 336 h; how it was run: as §1
Mus musculus [9] = experiment: Toxicity in ICR mouse assessed as reticulocyte level in serum at 150 mg/kg, po administered via gavage once daily for 14 days (reference value: 4.73 +/- 0.56%); type: organism-based; conditions: in vivo, 336 h; how it was run: as §2
Mus musculus [10] = experiment: Toxicity in ICR mouse assessed as WBC count at 150 mg/kg, po administered via gavage once daily for 14 days (reference value: 7.03 +/- 1.56 10^9/L); type: organism-based; conditions: in vivo, 336 h; how it was run: as §1
Mus musculus [11] = experiment: Toxicity in ICR mouse assessed as eosinophil level in serum at 150 mg/kg, po administered via gavage once daily for 14 days (reference value: 1.66 +/- 0.54%); type: organism-based; conditions: in vivo, 336 h; how it was run: as §2
Mus musculus [12] = experiment: Toxicity in ICR mouse assessed as total bile acid level at 150 mg/kg, po administered via gavage once daily for 14 days (reference value: 5.67 +/- 2.45 umol/L); type: organism-based; conditions: in vivo, 336 h
Mus musculus [13] = experiment: Toxicity in ICR mouse assessed as body weight at 150 mg/kg, po administered via gavage once daily for 14 days (reference value: 25.8 +/- 3.5 g); type: organism-based; conditions: in vivo, 336 h
Mus musculus [14] = experiment: Toxicity in ICR mouse assessed as brain weight at 150 mg/kg, po administered via gavage once daily for 14 days (reference value: 1.686 +/- 0.241 g); type: organism-based; conditions: in vivo, 336 h
Mus musculus [15] = experiment: Toxicity in ICR mouse assessed as kidney weight at 150 mg/kg, po administered via gavage once daily for 14 days (reference value: 1.51 +/- 0.211 g); type: organism-based; conditions: in vivo, 336 h
Mus musculus [16] = experiment: Toxicity in ICR mouse assessed as total protein level in serum at 150 mg/kg, po administered via gavage once daily for 14 days (reference value: 53.97 +/- 1.56 g/l); type: organism-based; conditions: in vivo, 336 h
[17] = molecular target: T1, Nonstructural protein 5A (Hepatitis C virus) (UniProt Q5L478); experiment: Potency index, ratio of ombitasvir IC50 to compound IC50 for inhibition of NS5A in HCV genotype 6a infected in human HuH7 replicon cells expressing HCV genotype 1b chimeric replicon; type: cell-based; conditions: Hepatitis C virus subtype 6a
T1 sequence (whole entry): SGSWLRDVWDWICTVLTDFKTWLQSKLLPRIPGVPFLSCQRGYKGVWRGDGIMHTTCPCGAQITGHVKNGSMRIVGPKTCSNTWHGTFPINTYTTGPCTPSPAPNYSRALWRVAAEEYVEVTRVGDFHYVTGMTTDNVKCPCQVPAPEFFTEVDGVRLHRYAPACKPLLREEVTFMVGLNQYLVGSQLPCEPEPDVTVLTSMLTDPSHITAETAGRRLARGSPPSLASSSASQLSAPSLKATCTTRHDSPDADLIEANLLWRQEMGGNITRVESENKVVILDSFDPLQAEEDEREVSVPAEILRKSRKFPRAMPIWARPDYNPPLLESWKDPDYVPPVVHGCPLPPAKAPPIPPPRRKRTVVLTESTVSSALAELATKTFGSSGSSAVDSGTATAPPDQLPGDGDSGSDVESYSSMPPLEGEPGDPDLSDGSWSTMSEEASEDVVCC

[18] = molecular target: T1, Nonstructural protein 5A (Hepatitis C virus); experiment: Potency index, ratio of ombitasvir IC50 to compound IC50 for inhibition of NS5A in HCV genotype 3a infected in human HuH7 replicon cells expressing HCV genotype 1b chimeric replicon; type: cell-based; conditions: Hepatitis C virus subtype 3a
Mus musculus [19] = experiment: Toxicity in ICR mouse assessed as thymus weight at 150 mg/kg, po administered via gavage once daily for 14 days (reference value: 0.289 +/- 0.081 g); type: organism-based; conditions: in vivo, 336 h
Mus musculus [20] = experiment: Toxicity in ICR mouse assessed as serum glutamate dehydrogenase level at 150 mg/kg, po administered via gavage once daily for 14 days (reference value: 13.78 +/- 2.86 U/L); type: organism-based; conditions: in vivo, 336 h
Mus musculus [21] = experiment: Toxicity in ICR mouse assessed as testis weight at 150 mg/kg, po administered via gavage once daily for 14 days (reference value: 0.881 +/- 0.037 g); type: organism-based; conditions: in vivo, 336 h
Mus musculus [22] = experiment: Toxicity in ICR mouse assessed as triglyceride level at 150 mg/kg, po administered via gavage once daily for 14 days (reference value: 1.67 +/- 0.32 mmol/L); type: organism-based; conditions: in vivo, 336 h
Mus musculus [23] = experiment: Toxicity in ICR mouse assessed as hemoglobin concentration at 150 mg/kg, po administered via gavage once daily for 14 days (reference value: 157.4 +/- 15.5 g/L); type: organism-based; conditions: in vivo, 336 h; how it was run: as §2
Mus musculus [24] = experiment: Toxicity in ICR mouse assessed as heart weight at 150 mg/kg, po administered via gavage once daily for 14 days (reference value: 0.539 +/- 0.094 g); type: organism-based; conditions: in vivo, 336 h
Mus musculus [25] = experiment: Toxicity in ICR mouse assessed as gamma glutamyltransferase level in serum at 150 mg/kg, po administered via gavage once daily for 14 days (reference value: 0 U/L); type: organism-based; conditions: in vivo, 336 h
Mus musculus [26] = experiment: Toxicity in ICR mouse assessed as blood glucose level at 150 mg/kg, po administered via gavage once daily for 14 days (reference value: 3.64 +/- 0.79 umol/L); type: organism-based; conditions: in vivo, 336 h; how it was run: as §1
Mus musculus [27] = experiment: Toxicity in ICR mouse assessed as blood urea nitrogen level in serum at 150 mg/kg, po administered via gavage once daily for 14 days (reference value: 10.44 +/- 1.77 mmol/L); type: organism-based; conditions: in vivo, 336 h; how it was run: as §1

## CC[Si](CC)(CC)c1ccc(N2[C@H](c3ccc(NC(=O)[C@@H]4CCCN4C(=O)[C@@H](NC(=O)OC)C(C)C)cc3)CC[C@H]2c2ccc(NC(=O)[C@@H]3CCCN3C(=O)[C@@H](NC(=O)OC)C(C)C)cc2)cc1
Mus musculus [1]
  Activity: 11.24 µmol/L
Mus musculus [2]
  Activity: 105.7 U/L
Mus musculus [3]
  Activity: 0.02%
Mus musculus [4]
  Activity: 0.85 mmol/L
Mus musculus [5]
  Activity: 0.097 g
Mus musculus [6]
  Activity: Non-Toxic
Mus musculus [7]
  Activity: 52.54%
Mus musculus [8]
  Activity: 25.38 g/L
Mus musculus [9]
  Activity: 3.88%
Mus musculus [10]
  Activity: 6.2 ×10⁹ /L
Mus musculus [11]
  Activity: 1.88%
Mus musculus [12]
  Activity: 10.5 µmol/L
Mus musculus [13]
  Activity: 24 g
Mus musculus [14]
  Activity: 1.807 g
Mus musculus [15]
  Activity: 1.579 g
Mus musculus [16]
  Activity: 52.31 g/L
[17]
  Ratio IC50: 7.6
[18]
  Ratio IC50: 8.6
Mus musculus [19]
  Activity: 0.24 g
Mus musculus [20]
  Activity: 15.1 U/L
Mus musculus [21]
  Activity: 0.789 g
Mus musculus [22]
  Activity: 1.53 mmol/L
Mus musculus [23]
  Activity: 154.6 g/L
Mus musculus [24]
  Activity: 0.567 g
Mus musculus [25]
  Activity: 0.03 U/L
Mus musculus [26]
  Activity: 4.18 mmol/L
Mus musculus [27]
  Activity: 10.16 mmol/L
